From PubChem BioAssay
PG9_binder: small molecules binding HIV-1 gp120 antibody PG9; TR-FRET gp120-PG9 antibody binding; inhibition, % at 6.7 µM; hit rate 0.43% among 360,000; AID 624416; in the data active = inhibition above about 8.5%
Rev-erbA_mod: Rev-erb alpha (human) modulation | hit rate 0.79% among 370,000 | P20393 | Rev-erbα–FITC-DNA binding, fluorescence polarization, 90 min | activity, % at 10 µM | AID 1259318;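 active = activity above about 14%, limit read from the data; passing the limit was not always enough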;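 note: 0% = DMSO wells with 35 nM protein and 100% = DMSO wells with 750 nM protein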
Target sequence (P20393 whole entry, looked up): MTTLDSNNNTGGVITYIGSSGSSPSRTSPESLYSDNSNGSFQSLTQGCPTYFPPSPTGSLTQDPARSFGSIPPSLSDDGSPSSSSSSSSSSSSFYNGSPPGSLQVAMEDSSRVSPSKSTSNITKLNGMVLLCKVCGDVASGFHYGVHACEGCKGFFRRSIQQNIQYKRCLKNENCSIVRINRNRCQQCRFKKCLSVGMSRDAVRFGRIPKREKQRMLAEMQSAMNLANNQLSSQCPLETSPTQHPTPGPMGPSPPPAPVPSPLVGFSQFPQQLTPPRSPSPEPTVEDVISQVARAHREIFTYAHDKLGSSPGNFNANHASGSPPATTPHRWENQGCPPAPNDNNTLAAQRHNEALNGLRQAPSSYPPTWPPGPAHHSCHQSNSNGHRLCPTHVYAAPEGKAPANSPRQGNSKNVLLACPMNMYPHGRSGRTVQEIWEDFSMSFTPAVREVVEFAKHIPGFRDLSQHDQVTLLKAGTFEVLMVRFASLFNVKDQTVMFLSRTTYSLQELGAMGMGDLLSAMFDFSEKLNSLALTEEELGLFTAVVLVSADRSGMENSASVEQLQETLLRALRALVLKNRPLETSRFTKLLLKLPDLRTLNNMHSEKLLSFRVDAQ
H9c2_TAG_inh: triacylglycerol accumulation inhibition. H9c2 cells, Nile Red lipid (TAG) fluorescence; cells loaded with 200 µM oleic acid. inhibition, % at 12.5 µM. hit rate 0.66% among 230,000. AID 651582;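 active = pattern-corrected inhibition of lipid staining of at least 50% with the nuclear-stain viability signal not falling by more than 50%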;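 note: 0% = DMSO wells and 100% = triacsin C control wells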
hiPSC_survival: enhancers of human iPSC single-cell survival | hiPSC single-cell survival, ATPlite luminescence; 100% = ROCK inhibitor wells, 0% = DMSO | survival enhancement, % at 20 µM | hit rate 0.044% among 360,000; in the data active = survival enhancement above about 18%;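 note: cells exposed to compounds for 16 hours before the ATP read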
T_cruzi_repl: blocks replication of Trypanosoma cruzi; inhibition, % (concentration not given with the values); hit rate 1.4% among 300,000; T. cruzi beta-gal in NIH3T3, luminescence, 90 h;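 active = mean inhibition across valid replicates above about 55%, limit read from the data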;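 note: signal also drops with host cell toxicity which is not excluded here; 0% = plate median of DMSO wells and 100% = zero luminescence signal; higher percent means less beta-gal luminescence so fewer parasites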
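System: NIH/3T3 fibroblasts plus reporter T. cruzi. Medium: DMEM plus 2% FBS. Probe or stimulus: 5000 reporter trypomastigotes per well. Compound: single 50 nL compound addition per well in DMSO. Incubation: co-culture of at least 90 h after 3 h attachment. Detection: GalScreen β-gal luminescence, detergent lysis, 60 min. Evaluation: parasite load inhibition, %.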
beta_cell_repl: inducers of beta-cell replication in MIN6 cells. MIN6 cells proliferation, ATPlite luminescence, 48 h; cells starved in 0.2% serum; 100% = growth in 10% serum. proliferation, % at 10 µM. AID 2380. hit rate 0.29% among 330,000;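 active = compounds whose signal lies at least 3.5 SD above the mean of all wells on their plate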;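 note: 0% = DMSO-treated cells in low-serum medium and 100% = 10% serum control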
Rev-erbA_confirm: confirmation of modulators of human Rev-erb alpha DNA binding; hit rate 61% among 3,000; Rev-erb alpha FITC-DNA binding, fluorescence polarization, 90 min; activation, % at 25 µM; shares compounds with Rev-erbA_mod;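 active = activation at or above a set limit, or at least 3 SD above the negative control mean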;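 note: 0% = 35 nM protein with DMSO and 100% = 750 nM protein high control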
RORg_counter: counter-screen for Rev-erb alpha modulators: RORgamma DNA binding; hit rate 8% among 910; shares compounds with Rev-erbA_mod; purified RORgamma protein-FITC-DNA binding, fluorescence polarization; IC50, µM;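 active = Compounds whose fitted half-maximal concentration for disrupting protein-DNA binding is below 10 micromolar; the record names Rev-erb in its text, so the target is in doubt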
Active calls of the source: *; / = no result shown. Rows were chosen to be rich in hits. Some 2.9% of all compounds tested hit in one or more screens of this group.

SMILES PG9_binder Rev-erbA_mod H9c2_TAG_inh hiPSC_survival T_cruzi_repl beta_cell_repl Rev-erbA_confirm RORg_counter
CC1(C)OC(c2ccccc2)=C/C(=C/C=C2C(=O)NC(=S)NC2=O)O1 -1.2 5.2 / / 4.3 -0.9 / /
Nc1ccc2ccc3cccc[n+]3c2c1 2.0 127.3* / -0.6 16.7 -0.9 105.2* >40
CN1/C(=C\C=C2C(=O)NC(=S)NC2=O)C(C)(C)c2ccccc21 -25.2 25.0* -51.9 -1.5 7.7 1.4 53.2* >40
Cn1cc(Br)c(C(=O)Nc2ccc3c(C(F)(F)F)cc(=O)oc3c2)n1 0.3 15.1* / -0.1 / 2.5 2.9 /
C=CCNC(=O)c1c(N)n(Cc2ccco2)c2nc3ccccc3nc12 -0.9 -9.5 / 0.1 -14.5 0.1 / /
Cn1c(O)c(C(c2ccccn2)c2c(O)n(C)c(=S)[nH]c2=O)c(=O)[nH]c1=S -4.9 0.7 / -0.7 -18.1 -3.6 / /
